Converted amounts (≈) assume the structure as drawn. Blank lines part the entries; values can stand above or below the compound they belong to.
Columns and labels:
[1] = Oxidative metabolic stability in human liver microsomes assessed as compound remaining after 30 mins; format: ADME, Microsome; conditions: read-out: Stability
Summary of the method: (§1)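 Liver microsomes, mouse or human, were incubated with the compound for 30 min under oxidative conditions. The read-out is the percent of parent compound remaining.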

[2] = biological target: Mitogen-activated protein kinase 8 (Homo sapiens, UniProt P45983); assay: Inhibition of JNK1 by TR-FRET assay
Summary of the method: (§2)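 IC50s were determined at a single fixed ATP concentration, and each value is the mean of at least three independent experiments.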

[3] = biological target: Mitogen-activated protein kinase 10 (Homo sapiens, UniProt P53779); assay: Inhibition of JNK3 by TR-FRET assay; summary of the method: as §2
[4] = Oxidative metabolic stability in mouse liver microsomes assessed as compound remaining after 30 mins; format: ADME, Microsome; conditions: read-out: Stability; summary of the method: as §1
[5] = biological target: Mitogen-activated protein kinase 9 (Homo sapiens, UniProt P45984); assay: Inhibition of JNK2 by TR-FRET assay; summary of the method: as §2
[6] = Solubility of the compound; format: physicochemical
[7] = Metabolic stability in human liver microsomes assessed as compound remaining after 60 mins in presence of UDPGA; format: ADME, Microsome; conditions: read-out: Stability
[8] = Apparent permeability from apical to basolateral side in MDCK2 cells at 5 uM after 120 mins; format: ADME, cell-based, Canis lupus familiaris, MDCK-II; conditions: dog, MDCK
[9] = Metabolic stability in mouse liver microsomes assessed as compound remaining after 60 mins in presence of UDPGA; format: ADME, Microsome; conditions: read-out: Stability
[10] = Selectivity ratio of IC50 for JNK1 to IC50 for JNK3

Sequence of Mitogen-activated protein kinase 8 (P45983 whole entry): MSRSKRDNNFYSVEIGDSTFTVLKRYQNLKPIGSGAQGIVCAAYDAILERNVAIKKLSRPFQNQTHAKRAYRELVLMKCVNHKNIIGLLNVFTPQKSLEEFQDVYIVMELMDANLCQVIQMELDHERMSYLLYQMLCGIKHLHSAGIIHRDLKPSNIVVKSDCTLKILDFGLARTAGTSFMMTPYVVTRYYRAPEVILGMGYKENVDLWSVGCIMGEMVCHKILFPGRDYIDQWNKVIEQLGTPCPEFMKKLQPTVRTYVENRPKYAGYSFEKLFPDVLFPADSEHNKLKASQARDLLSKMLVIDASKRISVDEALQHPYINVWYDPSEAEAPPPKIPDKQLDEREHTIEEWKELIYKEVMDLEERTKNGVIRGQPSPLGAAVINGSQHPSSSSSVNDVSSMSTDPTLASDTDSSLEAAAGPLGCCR
Sequence of Mitogen-activated protein kinase 10 (P53779 whole entry): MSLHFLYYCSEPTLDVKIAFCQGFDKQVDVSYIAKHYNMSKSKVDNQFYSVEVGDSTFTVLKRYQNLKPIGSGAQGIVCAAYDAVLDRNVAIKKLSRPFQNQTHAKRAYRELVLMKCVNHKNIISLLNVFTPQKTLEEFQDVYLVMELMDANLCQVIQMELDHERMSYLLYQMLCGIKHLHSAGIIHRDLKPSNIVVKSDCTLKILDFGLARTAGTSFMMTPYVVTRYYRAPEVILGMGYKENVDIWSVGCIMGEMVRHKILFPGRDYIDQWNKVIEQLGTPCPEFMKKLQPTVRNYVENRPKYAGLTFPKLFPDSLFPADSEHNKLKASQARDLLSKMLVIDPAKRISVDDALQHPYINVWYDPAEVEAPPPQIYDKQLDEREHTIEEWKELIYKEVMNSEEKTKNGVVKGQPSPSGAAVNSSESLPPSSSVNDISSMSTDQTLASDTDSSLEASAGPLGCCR
Sequence of Mitogen-activated protein kinase 9 (P45984 whole entry): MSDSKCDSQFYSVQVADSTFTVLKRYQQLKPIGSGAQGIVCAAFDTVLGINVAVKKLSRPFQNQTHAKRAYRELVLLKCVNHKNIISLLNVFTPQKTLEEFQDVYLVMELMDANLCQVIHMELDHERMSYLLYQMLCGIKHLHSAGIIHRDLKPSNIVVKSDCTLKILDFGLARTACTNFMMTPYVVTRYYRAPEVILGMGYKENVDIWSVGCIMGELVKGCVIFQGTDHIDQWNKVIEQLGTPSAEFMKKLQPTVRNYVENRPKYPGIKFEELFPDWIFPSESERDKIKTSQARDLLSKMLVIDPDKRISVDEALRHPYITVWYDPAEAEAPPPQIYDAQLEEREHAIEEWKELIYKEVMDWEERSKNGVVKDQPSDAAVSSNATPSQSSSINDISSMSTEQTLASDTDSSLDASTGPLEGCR

remaining at 0.5 h [1]: 29%
IC50 [2]: > 50 µM
IC50 [3]: 4.13 µM
remaining at 0.5 h [4]: 0%
IC50 [5]: 18.1 µM
SMILES: c1ccc2cc(-c3ncncc3-c3ccncc3)ccc2c1

IC50 [2]: > 50 µM
IC50 [3]: 18.3 µM
solubility [6]: 100 µM (≈ 28.6 µg/mL)
IC50 [5]: 46.2 µM
SMILES: Cc1nnc(-c2ccncc2)n1-c1ccc2ccccc2c1

remaining at 0.5 h [1]: 2%
IC50 [2]: 41.9 µM
IC50 [3]: 2.46 µM
remaining at 0.5 h [4]: 0%
IC50 [5]: 9.31 µM
SMILES: c1ccc2cc(-c3ccnn3-c3ccncc3)ccc2c1

remaining at 0.5 h [1]: 16%
IC50 [2]: > 50 µM
IC50 [3]: > 50 µM
remaining at 0.5 h [4]: 0%
IC50 [5]: > 50 µM
SMILES: c1ccc2cc(-c3nnnn3-c3ccncc3)ccc2c1

remaining at 1 h [7]: 100%
Papp A→B at 2 h, 5 µM [8]: 306 nm/s
remaining at 0.5 h [1]: 100%
IC50 [2]: > 50 µM
remaining at 1 h [9]: 87%
IC50 [3]: 4.48 µM
solubility [6]: 35 µM (≈ 9.53 µg/mL)
remaining at 0.5 h [4]: 76%
IC50 [5]: 19 µM
SMILES: c1ccc2cc(-n3cnnc3-c3ccncc3)ccc2c1

IC50 [2]: > 50 µM
IC50 [3]: > 50 µM
solubility [6]: 15 µM (≈ 5.1 µg/mL)
IC50 [5]: > 50 µM
SMILES: FC(F)(F)c1nnc(-c2ccncc2)n1-c1ccc2ccccc2c1

IC50 [2]: > 50 µM
IC50 [3]: 2.67 µM
IC50 [5]: 9.14 µM
SMILES: c1ccc2cc(-n3nncc3-c3ccncc3)ccc2c1

The remaining lines, values behind:

SMILES: Cc1cc(-c2n[nH]c(=S)n2-c2ccc3ccccc3c2)ccn1
IC50 [2]: > 50 µM
IC50 [3]: 14.8 µM
solubility [6]: 100 µM (≈ 31.8 µg/mL)
IC50 [5]: 15.3 µM

SMILES: Fc1cnccc1-c1n[nH]c(=S)n1-c1ccc2ccccc2c1
IC50 [2]: > 50 µM
IC50 [3]: 27.4 µM
solubility [6]: 35 µM (≈ 11.3 µg/mL)
IC50 [5]: 34.6 µM

SMILES: Nc1cc(-c2n[nH]c(=S)n2-c2ccc3ccccc3c2)ccn1
IC50 [2]: 24.3 µM
IC50 [3]: 1.03 µM
solubility [6]: 100 µM (≈ 31.9 µg/mL)
IC50 [5]: 0.504 µM

SMILES: S=c1[nH]nc(-c2ccnc(NC3CCCCC3)c2)n1-c1ccc2ccccc2c1
IC50 [2]: > 50 µM
IC50 [3]: 0.0522 µM
solubility [6]: 5 µM (≈ 2.01 µg/mL)
IC50 [5]: 0.0665 µM

SMILES: c1ccc2cc(-n3nnnc3-c3ccncc3)ccc2c1
IC50 [2]: > 50 µM
IC50 [3]: 49.1 µM
solubility [6]: 15 µM (≈ 4.1 µg/mL)
IC50 [5]: > 50 µM

SMILES: c1ccc2cc(-c3nn[nH]c3-c3ccncc3)ccc2c1
Ratio IC50 [10]: 20

SMILES: N/N=c1\[nH]nc(-c2ccncc2)n1-c1ccc2ccccc2c1
IC50 [2]: > 50 µM
IC50 [3]: 14.9 µM
solubility [6]: 65 µM (≈ 19.7 µg/mL)
IC50 [5]: 34 µM
